From publication PMC9064050 (RSC Advances, 2019)
Converted amounts (≈) assume the structure as drawn.

Experiments:
CT-DNA [1] = experiment: Nuclease activity by gel electrophoresis in presence of H2O2; type: biochemical; details: CT-DNA + H2O2, agarose gel
Outline: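 Chemical nuclease assay: CT-DNA with test compound plus H2O2 in Tris–HCl buffer, pH 7.2. Products run on agar gel electrophoresis and imaged under a UV transilluminator. Band migration compared with a DNA + H2O2 control.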

CT-DNA [2] = experiment: DNA binding by electronic absorption titration; details: Wolfe–Shimmer method; 298 K, pH 7.2
Outline: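 UV-Vis titration at a fixed complex concentration of 100 μM in 5 mM Tris–HCl/50 mM NaCl, pH 7.2, 25 °C. CT-DNA varied 0–150 μM, with [DNA] expressed in base pairs. Kb (Wolfe–Shimmer) taken as the slope-to-intercept ratio of [DNA]/(εa−εf) vs [DNA].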

[3] = molecular target: bovine serum albumin (BSA) (Bos taurus, UniProt P02769); experiment: BSA binding assay by absorption titration
bovine serum albumin (BSA), sequence (P02769 25-607): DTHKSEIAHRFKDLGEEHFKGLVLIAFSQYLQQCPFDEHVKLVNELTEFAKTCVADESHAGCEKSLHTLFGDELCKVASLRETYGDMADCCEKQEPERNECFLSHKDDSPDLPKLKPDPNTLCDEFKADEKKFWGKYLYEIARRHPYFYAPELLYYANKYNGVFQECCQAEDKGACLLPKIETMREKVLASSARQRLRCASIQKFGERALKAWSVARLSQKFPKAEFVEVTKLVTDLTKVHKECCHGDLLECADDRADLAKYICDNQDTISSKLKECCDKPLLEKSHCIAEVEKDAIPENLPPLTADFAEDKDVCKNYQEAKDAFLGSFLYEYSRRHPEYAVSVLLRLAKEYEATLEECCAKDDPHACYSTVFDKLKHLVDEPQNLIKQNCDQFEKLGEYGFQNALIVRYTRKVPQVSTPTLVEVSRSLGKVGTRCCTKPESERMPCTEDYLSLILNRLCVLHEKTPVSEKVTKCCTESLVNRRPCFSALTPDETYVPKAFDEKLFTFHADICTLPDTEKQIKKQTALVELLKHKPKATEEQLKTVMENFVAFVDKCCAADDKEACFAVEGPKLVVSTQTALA

CT-DNA [4] = experiment: DNA thermal denaturation by absorption; type: binding
EB–DNA = experiment: Competitive binding
Outline: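 EB displacement fluorescence titration: CT-DNA 100 μM with EB in 50 mM Tris–HCl/1 mM NaCl buffer (pH 7.2), test compound 0–120 μM. Emission at 610 nm. KSV and Kq from Stern–Volmer (τ0 = 10^−8 s); Kass and n from log(F0−F)/F vs log[Q]; KLB from 1/(F0−F) vs 1/[Q]; KSC and n from Scatchard. Kapp from KEB[EB] = Kapp[compound] at 50% EB-fluorescence loss (KEB = 10^7 M−1, EB 50 μM).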

[5] = DPPH radical scavenging assay; details: 240 µM, 517 nm
Outline: (§1)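 Absorbance read at 517 nm (DPPH), 230 nm (hydroxyl), 590 nm (superoxide), 546 nm (nitric oxide) and 700 nm (FRAP). FRAP measures the rise in absorbance from Fe3+→Fe2+ reduction with ferricyanide. IC50 taken from % inhibition vs concentration plots.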

[6] = Hydroxyl radical scavenging assay; details: 240 µM, 230 nm
Outline: as §1

[7] = Superoxide scavenging assay; details: 240 µM, 590 nm
Outline: as §1

[8] = Nitric oxide scavenging assay; details: 240 µM, 546 nm
Outline: as §1

[9] = Ferric reducing antioxidant power; details: 240 µM, 700 nm
Outline: as §1

Escherichia coli = experiment: Kirby–Bauer agar disc diffusion; type: cell-based; details: A = (−) Escherichia coli
Outline: (§2)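 Kirby–Bauer disc diffusion on Mueller–Hinton agar (pH 7.2, autoclaved 121 °C for 15 min, ~4 mm deep, held 2–8 °C for 24 h). Plates spread with 24 h cultures. 6 mm discs loaded with 20 μL of 100 μM test compound. Bacteria incubated at 37 °C for 48 h; fungi at 22 °C for 7 days. Clear-zone diameter measured by ruler; % inhibition by eqn (20) against 6 mm control.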

[10] = test system: Salmonella enteric serovar typhi; experiment: Kirby–Bauer agar disc diffusion; type: cell-based; details: B = (−)Salmonella enteric serovar typhi
Outline: as §2

[11] = test system: Chromobacterium violaceum; experiment: Kirby–Bauer agar disc diffusion; type: cell-based; details: C = (−)Chromobacterium violaceum
Outline: as §2

Pseudomonas aeruginosa = experiment: Kirby–Bauer agar disc diffusion; type: cell-based; details: D = (−)Pseudomonas aeruginosa
Outline: as §2

Shigella flexneri = experiment: Kirby–Bauer agar disc diffusion; type: cell-based; details: E = (−)Shigella flexneri
Outline: as §2

Staphylococcus aureus = experiment: Kirby–Bauer agar disc diffusion; type: cell-based; details: F = (+)Staphylococcus aureus
Outline: as §2

Bacillus cereus = experiment: Kirby–Bauer agar disc diffusion; type: cell-based; details: G = (+)Bacillus cereus
Outline: as §2

Aspergillus niger = experiment: Kirby–Bauer agar disc diffusion; type: cell-based; details: H = Aspergillus niger
Outline: as §2

Candida albicans = experiment: Kirby–Bauer agar disc diffusion; type: cell-based; details: I = Candida albicans
Outline: as §2

Mucor indicus = experiment: Kirby–Bauer agar disc diffusion; type: cell-based; details: J = Mucor indicus
Outline: as §2

human lung cancer (A549) = experiment: In vitro anticancer MTT assay; type: cell-based; details: 50% cell death following 72 h exposure
Outline: (§3)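 MTT viability: cells seeded at 1 × 10^5 per well and incubated 24 h at 37 °C, 5% CO2. Treated with test compound at 10–100 μg mL−1 (from DMSO). Medium removed, wells PBS-washed, RPMI-1640 plus MTT (5 mg mL−1 solution) added for 4 h at 37 °C. Formazan dissolved in DMSO, read at 570 nm. Triplicate wells; IC50 from % viability; cisplatin as reference.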

liver cancer (HepG2) = experiment: In vitro anticancer MTT assay; type: cell-based, human; details: 50% cell death following 72 h exposure
Outline: as §3

breast (MCF-7) = experiment: In vitro anticancer MTT assay; type: cell-based, human; details: 50% cell death following 72 h exposure
Outline: as §3

[12] = test system: normal human dermal fibroblast (NHDF); experiment: MTT assay on normal cells; type: cell-based; details: normal cell line; 50% cell death following 72 h exposure
Outline: as §3

[13] = 20 μL of 100 μM per disc, control 6 mm

SMILES: Oc1ccc(Br)cc1C=NCCN1CCOCC1 [HL, 2-(-(2-morpholinoethylimino)methyl)-4-bromophenol]
- DNA cleavage efficacy (CT-DNA [1]): inactive
- Kb, WS method (intrinsic DNA binding constant) (CT-DNA [2]): 10000 M⁻¹
- Chromism (%H), hyperchromism ([3]; BSA absorption, pH 7.2, 25 °C): 34.27%
- Δλ (nm), bound vs free ([3]; blue-shift of BSA band, pH 7.2, 25 °C): 02 nm
- Gibb's free energy change ([3]; from Kapp): -5.595 kcal/mol
- Binding constant Kr at 298 K (CT-DNA [4]): 10038 M⁻¹
- KLB (Lineweaver–Burk binding constant) (EB–DNA): 1498 M⁻¹
- KSV (Stern–Volmer binding constant), Method-I (EB–DNA): 4658 M⁻¹
- Kass (association binding constant), Stern–Volmer Method-II (EB–DNA): 1924 M⁻¹
- Apparent binding constant Kapp (EB–DNA; KEB[EB] = Kapp[compound], 50% reduction of EB fluorescence): 269932 M⁻¹
- KSC (Scatchard binding constant) (EB–DNA; Scatchard analysis): 10942 M⁻¹
- % Inhibition, DPPH [5]: 50.64%
- % Inhibition, hydroxyl radical [6]: 51.78%
- % Inhibition, superoxide [7]: 50.62%
- % Inhibition, nitric oxide [8]: 50.20%
- % Inhibition, ferric reducing power [9]: 54.29%
- diameter of clear zone inhibition (Escherichia coli; 20 μL of 100 μM per disc, control (DMSO) = 6 mm): 14 mm
- inhibition% (Escherichia coli; from zone diameter, eqn (20)): 57%
- diameter of clear zone inhibition [10, 13]: 12 mm
- inhibition% ([10]; eqn (20)): 50%
- diameter of clear zone inhibition [11, 13]: 12 mm
- inhibition% ([11]; eqn (20)): 50%
- diameter of clear zone inhibition (Pseudomonas aeruginosa; [13]): 12 mm
- inhibition% (Pseudomonas aeruginosa; eqn (20)): 50%
- diameter of clear zone inhibition (Shigella flexneri; [13]): 17 mm
- inhibition% (Shigella flexneri; eqn (20)): 65%
- diameter of clear zone inhibition (Staphylococcus aureus; [13]): 10 mm
- inhibition% (Staphylococcus aureus; eqn (20)): 40%
- diameter of clear zone inhibition (Bacillus cereus; [13]): 10 mm
- inhibition% (Bacillus cereus; eqn (20)): 40%
- diameter of clear zone inhibition (Aspergillus niger; [13]): 25 mm
- inhibition% (Aspergillus niger; eqn (20)): 76%
- diameter of clear zone inhibition (Candida albicans; [13]): 12 mm
- inhibition% (Candida albicans; eqn (20)): 50%
- diameter of clear zone inhibition (Mucor indicus; [13]): 17 mm
- inhibition% (Mucor indicus; eqn (20)): 65%
- IC50 A549 (human lung cancer (A549)): 31.74 µg/mL (≈ 101 µM)
- IC50 HepG2 (liver cancer (HepG2)): 27.48 µg/mL (≈ 87.7 µM)
- IC50 MCF-7 (breast (MCF-7)): 26.67 µg/mL (≈ 85.2 µM)
- IC50 NHDF [12]: 66.72 µg/mL (≈ 213 µM)
